Measurements as given in ChEMBL document CHEMBL4402517, “Rational modification of Mannich base-type derivatives as novel antichagasic compounds: Synthesis, in vitro and in vivo evaluation” (Bioorg Med Chem, 2019).

Assays:
[1] = Genotoxicity in Salmonella typhimurium TA1535 harboring pSK1002 assessed as umu gene induction at 0.5 mg/ml in absence of Sprague-Dawley rat liver S9 fraction metabolic activation by SOS/umu assay relative to control; type: toxicity; details: salmonella enterica subsp. enterica serovar typhimurium, read-out: FC
In short: (§1)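 umu induction in S. typhimurium TA1535/pSK1002, with or without S9 mix, in 96-well format. β-galactosidase read colorimetrically with ONPG substrate. Output given as relative units and induction factor (IF). The run is valid if positive controls reach IF ≥2. A compound counts as genotoxic at IF ≥2 at a concentration giving ≥80% bacterial survival.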

[2] = (§2) Toxicity in BALB/c mouse infected with Trypanosoma cruzi MHOM/Pe/2011/Arequipa;DTU 5 bloodstream trypomastigote assessed as change in serum urea level in chronic phase at 20 mg/kg/day, po administered for 5 consecutive days starting from day 70 post infection and measured at day 76 post infection relative to control; type: organism-based; details: in vivo
[3] = Genotoxicity in Salmonella typhimurium TA1535 harboring pSK1002 assessed as survival at 0.002 mg/ml in presence of Sprague-Dawley rat liver S9 fraction metabolic activation by SOS/umu assay relative to control; type: toxicity, subcellular; details: salmonella enterica subsp. enterica serovar typhimurium, read-out: Survival
In short: (§3)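 Survival of S. typhimurium TA1535/pSK1002 exposed to a range of compound concentrations with or without S9 mix in 96-well format. Survival percentage measured as the cytotoxicity arm of the SOS/umu test. Concentrations with survival ≥80% are counted as non-cytotoxic.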

[4] = as §2, with “as decrease” for “as change”, “serum uric acid” for “serum urea”, “infection” for “infection and”, “measured on” for “measured at”, “day 100” for “day 76”; type: organism-based; design: scale not given: the % may be the effect or the level left; details: in vivo
In short: (§4)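 Female BALB/c mice (10–12 weeks, 14–20 g; groups of three) were infected i.p. with 5 × 10^5 Arequipa bloodstream trypomastigotes. Dosing was oral at 20 mg/kg/day for 5 days, from day 8 pi (acute) or day 70 pi (chronic), as a 2 mg/ml suspension in 5% DMSO/0.5% HPMC; controls received vehicle. Cyclophosphamide 200 mg/kg i.p. was given at day 80 pi. Serum was collected 2 days post-treatment and at necropsy by cardiac puncture and compared with infected untreated controls.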

[5] = target: Superoxide dismutase [Cu-Zn] (Homo sapiens, UniProt P00441); experiment: Inhibition of human erythrocyte CuZn-SOD
In short: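 Commercial human erythrocyte CuZn-SOD. Activity measured by the Beyer–Fridovich method, tested up to 50 µM.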

[6] = Genotoxicity in Salmonella typhimurium TA1535 harboring pSK1002 assessed as umu gene induction at 0.063 mg/ml in presence of Sprague-Dawley rat liver S9 fraction metabolic activation by SOS/umu assay relative to control; type: toxicity, subcellular; details: salmonella enterica subsp. enterica serovar typhimurium, read-out: FC; in short: as §1
[7] = Genotoxicity in Salmonella typhimurium TA1535 harboring pSK1002 assessed as umu gene induction at 0.016 mg/ml in absence of Sprague-Dawley rat liver S9 fraction metabolic activation by SOS/umu assay relative to control; type: toxicity; details: salmonella enterica subsp. enterica serovar typhimurium, read-out: FC; in short: as §1
[8] = system: Trypanosoma cruzi; experiment: Antitrypanosomal activity against Trypanosoma cruzi MHOM/Pe/2011/Arequipa;DTU 5 bloodstream trypomastigotes infected in BALB/c mouse assessed as decrease in splenomegaly in chronic phase at 20 mg/kg/day, po administered for 5 consecutive days starting from day 70 post infection relative to untreated control; type: functional; design: scale not given: the % may be the effect or the level left
In short: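 Female BALB/c mice (three per group) were infected i.p. with 5 × 10^5 Arequipa trypomastigotes and dosed orally at 20 mg/kg/day for 5 days in 5% DMSO/0.5% HPMC. Controls were uninfected and vehicle-only groups. At the end of the experiment spleens were weighed and expressed as % of body weight.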

[9] = (§5) Toxicity in BALB/c mouse infected with Trypanosoma cruzi MHOM/Pe/2011/Arequipa;DTU 5 bloodstream trypomastigote assessed as decrease in serum creatine kinase muscle to brain ratio level in acute phase at 20 mg/kg/day, po administered for 5 consecutive days starting from day 8 post infection and measured on day 100 post infection by biochemical analysis relative to control; type: organism-based; design: scale not given: the % may be the effect or the level left; details: in vivo; in short: as §4
[10] = Genotoxicity in Salmonella typhimurium TA1535 harboring pSK1002 assessed as umu gene induction at 0.25 mg/ml in presence of Sprague-Dawley rat liver S9 fraction metabolic activation by SOS/umu assay relative to control; type: toxicity, subcellular; details: salmonella enterica subsp. enterica serovar typhimurium, read-out: FC; in short: as §1
[11] = Genotoxicity in Salmonella typhimurium TA1535 harboring pSK1002 assessed as survival at 0.001 mg/ml in absence of Sprague-Dawley rat liver S9 fraction metabolic activation by SOS/umu assay relative to control; type: toxicity; details: salmonella enterica subsp. enterica serovar typhimurium, read-out: Survival
In short: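 Salmonella typhimurium TA1535/pSK1002 was exposed to compounds at several concentrations with or without S9 mix, and bacterial survival % was measured. β-galactosidase induction was measured colorimetrically with ONPG substrate. Genotoxicity was counted where IF ≥ 2 at ≥80% survival; runs were valid if positive controls reached IF ≥ 2.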

[12] = Genotoxicity in Salmonella typhimurium TA1535 harboring pSK1002 assessed as umu gene induction at 0.063 mg/ml in absence of Sprague-Dawley rat liver S9 fraction metabolic activation by SOS/umu assay relative to control; type: toxicity; details: salmonella enterica subsp. enterica serovar typhimurium, read-out: FC; in short: as §1
[13] = as §5, with “uric acid” for “creatine kinase muscle to brain ratio”; type: organism-based; design: scale not given: the % may be the effect or the level left; details: in vivo; in short: as §4
[14] = Genotoxicity in Salmonella typhimurium TA1535 harboring pSK1002 assessed as survival at 0.004 mg/ml in presence of Sprague-Dawley rat liver S9 fraction metabolic activation by SOS/umu assay relative to control; type: toxicity, subcellular; details: salmonella enterica subsp. enterica serovar typhimurium, read-out: Survival; in short: as §3
[15] = as §5, with “change” for “decrease”, “total bilirubin” for “creatine kinase muscle to brain ratio”; type: organism-based; details: in vivo; in short: as §4
[16] = as §2, with “decrease” for “change”; type: organism-based; design: scale not given: the % may be the effect or the level left; details: in vivo; in short: as §4
[17] = as §2, with “serum lactate dehydrogenase” for “serum urea”, “infection” for “infection and”, “measured on” for “measured at”, “day 100” for “day 76”; type: organism-based; details: in vivo
[18] = Mutagenecity against Salmonella typhimurium TA 100 assessed as number of colonies at 22.2 ug/plate in absence of Sprague-Dawley rat S9 with metabolic activation ug/plate measured after 48 hrs by Ames test (reference value: 35.7 +/- 0.6); type: toxicity; details: salmonella enterica subsp. enterica serovar typhimurium, s9, 48 h
[19] = Mutagenecity against Salmonella typhimurium TA98 assessed as number of colonies at 66.7 ug/plate in presence of Sprague-Dawley rat S9 measured after 48 hrs by Ames test (reference value: 4 +/- 2); type: toxicity, subcellular; details: salmonella enterica subsp. enterica serovar typhimurium, s9, 48 h
[20] = as §5, with “increase” for “decrease”, “alanine aminotransferase” for “creatine kinase muscle to brain ratio”; type: organism-based; details: in vivo
[21] = Mutagenecity against Salmonella typhimurium TA98 assessed as number of colonies at 66.7 ug/plate in absence of Sprague-Dawley rat S9 measured after 48 hrs by Ames test (reference value: 3 +/- 2.6); type: toxicity; details: salmonella enterica subsp. enterica serovar typhimurium, s9, 48 h
[22] = as §2, with “as decrease” for “as change”, “serum aspartate aminotransferase” for “serum urea”, “infection” for “infection and”, “measured on” for “measured at”, “day 100” for “day 76”; type: organism-based; design: scale not given: the % may be the effect or the level left; details: in vivo
[23] = Mutagenecity against Salmonella typhimurium TA98 assessed as number of colonies at 7.4 ug/plate in absence of Sprague-Dawley rat S9 measured after 48 hrs by Ames test (reference value: 3 +/- 2.6); type: toxicity; details: salmonella enterica subsp. enterica serovar typhimurium, s9, 48 h

Sequence of Superoxide dismutase [Cu-Zn] (P00441 whole entry): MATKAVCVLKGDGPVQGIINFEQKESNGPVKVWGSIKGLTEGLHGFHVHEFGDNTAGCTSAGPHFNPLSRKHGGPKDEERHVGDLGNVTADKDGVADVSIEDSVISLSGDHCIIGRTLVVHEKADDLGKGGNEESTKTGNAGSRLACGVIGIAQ

For `O=C(CCN1CCN(c2ccc(C(F)(F)F)cc2)CC1)c1ccc(O)cc1`, the fold induction at 0.5 mg/ml [1] was 0.43, the Activity [2] was over 10% and the viability at 0.002 mg/ml [3] was 108%. The Activity [4] was “<= 10%”, the IC50 [5] was over 50 µM and the fold induction at 0.063 mg/ml [6] was 0.85. For the same compound, the fold induction at 0.016 mg/ml [7] was 0.74, the Activity [8] was 66% and the Activity [9] was “<= 30%”. For the same compound, the fold induction at 0.25 mg/ml [10] was 0.63, the viability at 0.001 mg/ml [11] was 114% and the fold induction at 0.063 mg/ml [12] was 0.67. For the same compound, the Activity [13] was “<= 30%” and the viability at 0.004 mg/ml [14] was 112%.
For `O=C(Cn1ccnc1[N+](=O)[O-])NCc1ccccc1` [BENZNIDAZOLE], the Activity [15] was over 10%, the Activity [4] was “<= 30%” and the Activity [16] was “<= 20%”. For the same compound, the Activity [13] was “<= 10%”.
`O=C(CCN1CCN(c2ccc(Cl)cc2)CC1)c1ccc(O)cc1` showed a fold induction at 0.5 mg/ml [1] of 0.26, a viability at 0.002 mg/ml [3] of 111% and an Activity [15] of over 10%. The Activity [17] was over 10%, the Activity [18] was 34.3 and the Activity [19] was 6.3. For the same compound, the IC50 [5] was over 50 µM, the Activity [16] was “<= 30%” and the fold induction at 0.063 mg/ml [6] was 0.87. For the same compound, the fold induction at 0.016 mg/ml [7] was 0.66, the Activity [8] was 81% and the Activity [20] was “<= 20%”. The Activity [9] was “<= 20%”, the fold induction at 0.25 mg/ml [10] was 0.63 and the viability at 0.001 mg/ml [11] was 104%. For the same compound, the Activity [21] was 4, the Activity [22] was “<= 10%” and the Activity [23] was 4. The fold induction at 0.063 mg/ml [12] was 0.71 and the viability at 0.004 mg/ml [14] was 108%.
